These results are taken from ChEMBL document CHEMBL2203193, “Synthesis of novel mono and bis-indole conduritol derivatives and their α/β-glycosidase inhibitory effects” (Bioorg Med Chem Lett, 2012).

For orientation: IC50 means the concentration at which inhibition is half-maximal.

SMILES strings stand for the structures.

Experiment [1] in a line: Inhibition of Bacillus stearothermophilus alpha-glucosidase using 4-nitrophenyl alpha-D-glucopyranoside as substrate after 30 mins by spectrophotometric analysis. Also on record: species or system Geobacillus stearothermophilus. The procedure, abridged:
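Inhibitor in phosphate buffer pH 6.8 with 1 mM 4-nitrophenyl α-D-glucopyranoside was preincubated 5 min at 37 °C. Then 0.075 unit enzyme was added and the mix held 30 min at 37 °C. Stopped with 100 mM Na₂CO₃; liberated p-nitrophenol read at 400 nm. Inhibitor levels were 1, 3, 10, 15 and 25, each in triplicate. IC50 came from an activity% vs log[inhibitor] plot, with no-inhibitor control taken as 100%.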

Experiment [2] is described as follows: Inhibition of almond beta-glucosidase using 4-nitrophenyl beta-D-glucopyranoside as substrate after 30 mins by spectrophotometric analysis. Also on record: species or system Prunus dulcis. Summed up: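 Reaction held 1 mM 4-nitrophenyl β-D-glucopyranoside in phosphate buffer pH 6.8 with inhibitor, preincubated at 37 °C for 5 min. Enzyme (EC 3.2.1.21, 0.075 unit) was then added, followed by 30 min at 37 °C. Na₂CO₃ (100 mM) stop, then absorbance at 400 nm. Inhibitor at 10, 20, 30, 50, 70, 80, 90 and 100, triplicates. Control without inhibitor set to 100%; IC50 from activity% vs log[inhibitor].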

Take `O[C@H]1[C@H](O)[C@@H](N2CCc3ccccc32)C=C[C@@H]1N1CCc2ccccc21`: the figures for the IC50 in experiment [1] and in experiment [2] were 18.1 µM and 67.7 µM, respectively.

For `CC(=O)O[C@H]1[C@H](OC(C)=O)[C@@H](n2ccc3ccccc32)C=C[C@@H]1n1ccc2ccccc21`, the IC50 in experiment [1] worked out at 19.3 µM; in experiment [2], 52.8 µM.

For the compound `CC(=O)O[C@@H]1[C@@H](O)[C@H](OC(C)=O)C=C[C@H]1N1CCc2ccccc21`, the IC50 was 12.4 µM in experiment [1] and 24.3 µM in experiment [2].

Regarding `CC(=O)O[C@@H]1[C@@H](O)[C@H](OC(C)=O)C=C[C@H]1n1ccc2ccccc21`, the IC50 came to 11.6 µM in experiment [1] and 23.1 µM in experiment [2].

With `C[C@H]1O[C@H](O[C@H]2[C@H](O)[C@@H](O)[C@@H](O[C@H]3[C@H](O)[C@@H](O)C(O)O[C@@H]3CO)O[C@@H]2CO)[C@H](O)[C@@H](O)[C@@H]1N[C@H]1C=C(CO)[C@@H](O)[C@H](O)[C@H]1O` (stereo not given in full) [ACARBOSE], the results for the 50% inhibitory concentration (IC50) in experiment [1] and in experiment [2] were 9.24 µM and 103 µM, respectively.
